Assay results: ChEMBL document CHEMBL3352437, “Novel 3,5-bis(arylidene)-4-oxo-1-piperidinyl dimers: structure-activity relationships and potent antileukemic and antilymphoma cytotoxicity” (Eur J Med Chem, 2014)

Key:
EL4 = assay: Cytotoxicity against mouse EL4 cells assessed as dead cells at 1 uM after 24 hrs; format: functional
In short: (§1)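 Dienones added as DMSO solutions to cells in RPMI medium and incubated 24 h at 37°C. Cytotoxicity was scored as cell-membrane disruption by propidium iodide staining and expressed as percentage of dead cells, averaged over three independent experiments.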

KM12 = assay: Cytotoxicity against human KM12 cells assessed as inhibition of tumor growth after 24 hrs; format: functional, cell-based; settings: KM12, 24 h
HeLa = assay: Antiproliferative activity against human HeLa cells after 72 hrs by coulter counting analysis; format: functional, cell-based
In short: (§2)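 Cells exposed to a range of concentrations in RPMI 1640 at 37°C for 72 h. Surviving cells counted by Coulter counter. IC50 taken from concentration-response curves, mean ± SD of at least three independent experiments.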

COLO 205 = assay: Cytotoxicity against human COLO205 cells assessed as inhibition of tumor growth after 24 hrs; format: functional, cell-based; settings: COLO 205, 24 h
BJAB = assay: Cytotoxicity against human BJAB cells assessed as dead cells at 1 uM after 24 hrs; format: functional; in short: as §1
[1] = Antileukemic activity against human RPMI8226 cells assessed as inhibition of tumor growth after 24 hrs; format: functional, cell-based; settings: rpmi-8226
CCRF-CEM [2] = assay: Cytotoxicity against human CEM cells assessed as dead cells at 1 uM after 24 hrs; format: functional; in short: as §1
[3] = Cytotoxicity against human 22Rvl cells assessed as dead cells at 1 uM after 24 hrs; format: functional; in short: as §1
MCF7 = assay: Cytotoxicity against human MCF7 cells assessed as dead cells at 1 uM after 24 hrs; format: functional; in short: as §1
Ramos = assay: Cytotoxicity against human Ramos cells assessed as dead cells at 1 uM after 24 hrs; format: functional; in short: as §1
K562 = assay: Antileukemic activity against human K562 cells assessed as inhibition of tumor growth after 24 hrs; format: functional, cell-based; settings: K562, 24 h
[4] = Cytotoxicity against human HuT-102 cells assessed as dead cells at 1 uM after 24 hrs; format: functional; in short: as §1
HS27 = assay: Cytotoxicity against human HS27 cells assessed as dead cells at 1 uM after 24 hrs; format: cell-based; settings: hs27, 24 h
In short: (§3)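 Compounds added from DMSO solutions to cells in medium (RPMI; DMEM for Hs-27 fibroblasts) and incubated 24 h at 37°C. Membrane disruption scored by propidium iodide uptake. Result is percentage of dead cells, average of three independent experiments.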

SR = assay: Antileukemic activity against human SR cells assessed as inhibition of tumor growth after 24 hrs; format: functional, cell-based
CCRF-CEM [5] = assay: Antiproliferative activity against human CEM cells after 72 hrs by coulter counting analysis; format: functional, cell-based; in short: as §2
Jurkat = assay: Cytotoxicity against human Jurkat cells assessed as dead cells at 1 uM after 24 hrs; format: functional; in short: as §1
L1210 = assay: Antiproliferative activity against mouse L1210 cells after 72 hrs by coulter counting analysis; format: functional, cell-based; settings: L1210, 72 h
DU-145 = assay: Cytotoxicity against human DU145 cells assessed as dead cells at 1 uM after 24 hrs; format: functional; in short: as §1
SW-620 = assay: Cytotoxicity against human SW620 cells assessed as inhibition of tumor growth after 24 hrs; format: functional, cell-based; settings: SW-620, 24 h
Raji = assay: Cytotoxicity against human Raji cells assessed as dead cells at 1 uM after 24 hrs; format: functional; in short: as §1
HL-60(TB) = assay: Antileukemic activity against human HL-60(TB) cells assessed as inhibition of tumor growth after 24 hrs; format: functional, cell-based; settings: HL-60, 24 h
[6] = Cytotoxicity against human MOLT3 cells assessed as dead cells at 1 uM after 24 hrs; format: functional, MOLT-3; in short: as §1
[7] = Cytotoxicity against human HCT15 cells assessed as inhibition of tumor growth after 24 hrs; format: functional, cell-based; settings: HCT-15, 24 h
LAPC4 = assay: Cytotoxicity against human LAPC4 cells assessed as dead cells at 1 uM after 24 hrs; format: functional; in short: as §1
[8] = Cytotoxicity against human NCI60 cells assessed as inhibition of tumor growth after 24 hrs; format: functional, cell-based; settings: NCI60, 24 h
HCC70 = assay: Cytotoxicity against human HCC70 cells assessed as dead cells at 1 uM after 24 hrs; format: functional; in short: as §1
[9] = Antiproliferative activity against human Molt4/C8 cells after 72 hrs by coulter counting analysis; format: functional, cell-based; settings: MOLT-4, 72 h; in short: as §2
HCC 2998 = assay: Cytotoxicity against human HCC2998 cells assessed as inhibition of tumor growth after 24 hrs; format: functional, cell-based; settings: HCC 2998, 24 h
[10] = Cytotoxicity against human MCF10A cells assessed as dead cells at 1 uM after 24 hrs; format: cell-based; settings: mcf-10a; in short: as §3
[11] = Cytotoxicity against human SupT1 cells assessed as dead cells at 1 uM after 24 hrs; format: functional, SUP-T1; in short: as §1
YT = assay: Cytotoxicity against human YT cells assessed as dead cells at 1 uM after 24 hrs; format: functional; in short: as §1
[12] = Cytotoxicity against human MDA231 cells assessed as dead cells at 1 uM after 24 hrs; format: functional, MDA-MB-231; in short: as §1
[13] = Cytotoxicity against human NALM6 cells assessed as dead cells at 1 uM after 24 hrs; format: functional, NALM-6; in short: as §1

Compound | Activity (EL4) [%] | IC50 (KM12) [nM] | IC50 (HeLa) [nM] | IC50 (COLO 205) [nM] | Activity (BJAB) [%] | IC50 [1] [nM] | Activity (CCRF-CEM [2]) [%] | Activity [3] [%] | Activity (MCF7) [%] | Activity (Ramos) [%] | IC50 (K562) [nM] | Activity [4] [%] | IC50 (SR) [nM] | IC50 (CCRF-CEM [5]) [nM] | IC50 (L1210) [nM] | IC50 (SW-620) [nM] | IC50 (HL-60(TB)) [nM] | IC50 [8] [nM] | IC50 [9] [nM] | IC50 (HCC 2998) [nM] | also measured
Cc1ccc(/C=C2/CN(C(=O)CC(=O)N3C/C(=C\c4ccc(C)cc4)C(=O)/C(=C/c4ccc(C)cc4)C3)C/C(=C\c3ccc(C)cc3)C2=O)cc1 | 66.9 | 170 | 2880 | 170 | 60.2 | 30 | 85.7 | 6.3 | 19.1 | 83 | 100 | 50.9 | 50 | 3440 | 5380 | 150 | 230 | 190 | 1890 | 300 | Activity (HS27): 26.5%; Activity (Jurkat): 85.5%; Activity (DU-145): 21.9%; Activity (Raji): 46.5%; Activity [6]: 21.3%; IC50 [7]: 80 nM; Activity (LAPC4): 7%; Activity (HCC70): 10.1%; Activity [10]: 15.4%; Activity [11]: 23.6%; Activity (YT): 29.1%; Activity [12]: 8.6%; Activity [13]: 67.6%
N[C@@H](Cc1ccc(N(CCCl)CCCl)cc1)C(=O)O [MELPHALAN] |  | 57500 | 1700 | 32400 |  | 28200 |  |  |  |  | 195000 |  | 3240 | 1440 | 4850 | 26900 | 380 | 19100 | 2810 | 52500 | 
O=C1/C(=C\c2ccc(Cl)c(Cl)c2)CN(C(=O)CC(=O)N2C/C(=C\c3ccc(Cl)c(Cl)c3)C(=O)/C(=C/c3ccc(Cl)c(Cl)c3)C2)C/C1=C\c1ccc(Cl)c(Cl)c1 |  |  | 39800 |  |  |  |  |  |  |  |  |  |  | 49900 | 30400 |  |  |  | 23500 |  | 
O=C1/C(=C\c2ccc(O)cc2)CN(C(=O)CC(=O)N2C/C(=C\c3ccc(O)cc3)C(=O)/C(=C/c3ccc(O)cc3)C2)C/C1=C\c1ccc(O)cc1 |  | 690 |  | 1660 |  | 350 |  |  |  |  | 530 |  | 460 |  |  | 760 | 1740 | 1660 |  | 1740 | IC50 [7]: 1170 nM
O=C1/C(=C\c2ccc(F)cc2)CN(C(=O)CC(=O)N2C/C(=C\c3ccc(F)cc3)C(=O)/C(=C/c3ccc(F)cc3)C2)C/C1=C\c1ccc(F)cc1 | 47.7 |  | 5610 |  | 61.2 |  | 92.4 | 18.8 | 0.2 | 78.6 |  | 58.5 |  | 2750 | 11000 |  |  |  | 1580 |  | Activity (HS27): 0.3%; Activity (Jurkat): 87.1%; Activity (DU-145): 38.4%; Activity (Raji): 35.3%; Activity [6]: 2.6%; Activity (LAPC4): 11.1%; Activity (HCC70): 3.1%; Activity [10]: 7%; Activity [11]: 24.9%; Activity (YT): 19.2%; Activity [12]: 0.4%; Activity [13]: 51.9%
O=c1[nH]cc(F)c(=O)[nH]1 [FLUOROURACIL] |  |  |  |  |  | 3550 |  |  |  |  |  |  |  |  |  |  |  | 29500 |  |  | 
O=C1/C(=C\c2ccccc2)CN(CCCN2C/C(=C\c3ccccc3)C(=O)/C(=C/c3ccccc3)C2)C/C1=C\c1ccccc1 | 65.3 | 160 | 5540 | 190 | 39.4 | 40 | 64.5 | 1.7 | 43.5 | 82.1 | 40 | 10 | 40 | 2520 | 2980 | 60 | 250 | 190 | 1450 | 180 | Activity (HS27): 2.9%; Activity (Jurkat): 76.3%; Activity (Raji): 31.9%; Activity [6]: 27.4%; IC50 [7]: 200 nM; Activity (LAPC4): 5.7%; Activity (HCC70): 4.3%; Activity [10]: 19.4%; Activity [11]: 21.2%; Activity (YT): 6.6%; Activity [12]: 20.1%; Activity [13]: 49.2%
